Measurements published in ChEMBL document CHEMBL2375313, “Synthesis, in vitro antitumor evaluation and DNA-binding study of novel tetrahydroquinolines and some derived tricyclic and tetracyclic ring systems” (Eur J Med Chem, 2013).

Key:
Type in all cases: functional
NCI/ADR-RES = assay: Cytotoxicity against human NCI/ADR-RES cells assessed as growth inhibition at 10 uM after 48 hrs by sulphorhodamine B assay; details: read-out: GI
Procedure, shortened: (§1)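 NCI-60 one-dose screen per the NCI Drug Evaluation Branch protocol. Cells given a single 10 µM concentration with 48 h continuous exposure. Growth estimated by sulphorhodamine B protein assay. Result expressed as percentage growth inhibition relative to untreated growth.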

PC-3 = assay: Cytotoxicity against human PC3 cells assessed as growth inhibition at 10 uM after 48 hrs by sulphorhodamine B assay; details: PC-3, 48 h, read-out: GI; procedure, shortened: as §1
[1] = Cytotoxicity against human EKVX cells assessed as growth inhibition at 10 uM after 48 hrs by sulphorhodamine B assay; details: read-out: GI; procedure, shortened: as §1
M14 = assay: Cytotoxicity against human M14 cells assessed as growth inhibition at 10 uM after 48 hrs by sulphorhodamine B assay; details: M14, 48 h, read-out: GI; procedure, shortened: as §1
SNB-19 = assay: Cytotoxicity against human SNB19 cells assessed as growth inhibition at 10 uM after 48 hrs by sulphorhodamine B assay; details: SNB-19, 48 h, read-out: GI; procedure, shortened: as §1
U-251 = assay: Cytotoxicity against human U251 cells assessed as growth inhibition at 10 uM after 48 hrs by sulphorhodamine B assay; details: U-251, 48 h, read-out: GI; procedure, shortened: as §1
UACC-62 = assay: Cytotoxicity against human UACC62 cells assessed as growth inhibition at 10 uM after 48 hrs by sulphorhodamine B assay; details: UACC-62, 48 h, read-out: GI; procedure, shortened: as §1
HT-29 = assay: Cytotoxicity against human HT-29 cells assessed as growth inhibition at 10 uM after 48 hrs by sulphorhodamine B assay; details: HT-29, 48 h, read-out: GI; procedure, shortened: as §1
UO-31 = assay: Cytotoxicity against human UO31 cells assessed as growth inhibition at 10 uM after 48 hrs by sulphorhodamine B assay; details: UO-31, 48 h, read-out: GI; procedure, shortened: as §1
MCF7 = assay: Cytotoxicity against human MCF7 cells assessed as growth inhibition at 10 uM after 48 hrs by sulphorhodamine B assay; details: MCF7, 48 h, read-out: GI; procedure, shortened: as §1
MDA-MB-468 = assay: Cytotoxicity against human MDA-MB-468 cells assessed as growth inhibition at 10 uM after 48 hrs by sulphorhodamine B assay; details: MDA-MB-468, 48 h, read-out: GI; procedure, shortened: as §1
Hs-578T = assay: Cytotoxicity against human Hs578T cells assessed as growth inhibition at 10 uM after 48 hrs by sulphorhodamine B assay; details: read-out: GI; procedure, shortened: as §1
MOLT-4 = assay: Cytotoxicity against human MOLT4 cells assessed as growth inhibition at 10 uM after 48 hrs by sulphorhodamine B assay; details: MOLT-4, 48 h, read-out: GI; procedure, shortened: as §1
RPMI-8226 = assay: Cytotoxicity against human RPMI8226 cells assessed as growth inhibition at 10 uM after 48 hrs by sulphorhodamine B assay; details: RPMI-8226, 48 h, read-out: GI; procedure, shortened: as §1
A549 = assay: Cytotoxicity against human A549 cells assessed as growth inhibition at 10 uM after 48 hrs by sulphorhodamine B assay; details: A549, 48 h, read-out: GI; procedure, shortened: as §1
IGROV-1 = assay: Cytotoxicity against human IGROV1 cells assessed as growth inhibition at 10 uM after 48 hrs by sulphorhodamine B assay; details: IGROV-1, 48 h, read-out: GI; procedure, shortened: as §1
RXF 393 = assay: Cytotoxicity against human RXF393 cells assessed as growth inhibition at 10 uM after 48 hrs by sulphorhodamine B assay; details: RXF 393, 48 h, read-out: GI; procedure, shortened: as §1
OVCAR-4 = assay: Cytotoxicity against human OVCAR4 cells assessed as growth inhibition at 10 uM after 48 hrs by sulphorhodamine B assay; details: OVCAR-4, 48 h, read-out: GI; procedure, shortened: as §1
K562 = assay: Cytotoxicity against human K562 cells assessed as growth inhibition at 10 uM after 48 hrs by sulphorhodamine B assay; details: K562, 48 h, read-out: GI; procedure, shortened: as §1
SK-MEL-2 = assay: Cytotoxicity against human SK-MEL-2 cells assessed as growth inhibition at 10 uM after 48 hrs by sulphorhodamine B assay; details: SK-MEL-2, 48 h, read-out: GI; procedure, shortened: as §1
HL-60(TB) = assay: Cytotoxicity against human HL-60(TB) cells assessed as growth inhibition at 10 uM after 48 hrs by sulphorhodamine B assay; details: HL-60, 48 h, read-out: GI
Procedure, shortened: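 NCI-60 one-dose primary screen run to the Drug Evaluation Branch protocol. Cells are exposed to a single 10 µM concentration for 48 h continuously, and growth is read by SRB protein assay. Data are reported as percent growth of treated cells, expressed as % growth inhibition.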

OVCAR-5 = assay: Cytotoxicity against human OVCAR5 cells assessed as growth inhibition at 10 uM after 48 hrs by sulphorhodamine B assay; details: OVCAR-5, 48 h, read-out: GI; procedure, shortened: as §1
DU-145 = assay: Cytotoxicity against human DU145 cells assessed as growth inhibition at 10 uM after 48 hrs by sulphorhodamine B assay; details: DU-145, 48 h, read-out: GI; procedure, shortened: as §1
SK-OV-3 = assay: Cytotoxicity against human SKOV3 cells assessed as growth inhibition at 10 uM after 48 hrs by sulphorhodamine B assay; details: SK-OV-3, 48 h, read-out: GI; procedure, shortened: as §1
NCI-H23 = assay: Cytotoxicity against human NCI-H23 cells assessed as growth inhibition at 10 uM after 48 hrs by sulphorhodamine B assay; details: NCI-H23, 48 h, read-out: GI; procedure, shortened: as §1
HOP-92 = assay: Cytotoxicity against human HOP92 cells assessed as growth inhibition at 10 uM after 48 hrs by sulphorhodamine B assay; details: HOP-92, 48 h, read-out: GI; procedure, shortened: as §1
CCRF-CEM = assay: Cytotoxicity against human CCRF-CEM cells assessed as growth inhibition at 10 uM after 48 hrs by sulphorhodamine B assay; details: read-out: GI; procedure, shortened: as §1
MDA-MB-435 = assay: Cytotoxicity against human MDA-MB-435 cells assessed as growth inhibition at 10 uM after 48 hrs by sulphorhodamine B assay; details: MDA-MB-435, 48 h, read-out: GI; procedure, shortened: as §1
SK-MEL-5 = assay: Cytotoxicity against human SK-MEL-5 cells assessed as growth inhibition at 10 uM after 48 hrs by sulphorhodamine B assay; details: SK-MEL-5, 48 h, read-out: GI; procedure, shortened: as §1
HCT-116 = assay: Cytotoxicity against human HCT116 cells assessed as growth inhibition at 10 uM after 48 hrs by sulphorhodamine B assay; details: HCT-116, 48 h, read-out: GI; procedure, shortened: as §1
SF-268 = assay: Cytotoxicity against human SF268 cells assessed as growth inhibition at 10 uM after 48 hrs by sulphorhodamine B assay; details: SF-268, 48 h, read-out: GI; procedure, shortened: as §1
HCT-15 = assay: Cytotoxicity against human HCT15 cells assessed as growth inhibition at 10 uM after 48 hrs by sulphorhodamine B assay; details: HCT-15, 48 h, read-out: GI; procedure, shortened: as §1
SF-295 = assay: Cytotoxicity against human SF295 cells assessed as growth inhibition at 10 uM after 48 hrs by sulphorhodamine B assay; details: SF-295, 48 h, read-out: GI; procedure, shortened: as §1
SR = assay: Cytotoxicity against human SR cells assessed as growth inhibition at 10 uM after 48 hrs by sulphorhodamine B assay; details: read-out: GI; procedure, shortened: as §1
LOX IMVI = assay: Cytotoxicity against human LOXIMVI cells assessed as growth inhibition at 10 uM after 48 hrs by sulphorhodamine B assay; details: read-out: GI; procedure, shortened: as §1
SNB-75 = assay: Cytotoxicity against human SNB75 cells assessed as growth inhibition at 10 uM after 48 hrs by sulphorhodamine B assay; details: SNB-75, 48 h, read-out: GI; procedure, shortened: as §1
T47D = assay: Cytotoxicity against human T47D cells assessed as growth inhibition at 10 uM after 48 hrs by sulphorhodamine B assay; details: read-out: GI; procedure, shortened: as §1
NCI-H522 = assay: Cytotoxicity against human NCI-H522 cells assessed as growth inhibition at 10 uM after 48 hrs by sulphorhodamine B assay; details: NCI-H522, 48 h, read-out: GI; procedure, shortened: as §1
ACHN = assay: Cytotoxicity against human ACHN cells assessed as growth inhibition at 10 uM after 48 hrs by sulphorhodamine B assay; details: read-out: GI; procedure, shortened: as §1
A498 = assay: Cytotoxicity against human A498 cells assessed as growth inhibition at 10 uM after 48 hrs by sulphorhodamine B assay; details: A498, 48 h, read-out: GI; procedure, shortened: as §1
CAKI-1 = assay: Cytotoxicity against human Caki1 cells assessed as growth inhibition at 10 uM after 48 hrs by sulphorhodamine B assay; details: CAKI-1, 48 h, read-out: GI; procedure, shortened: as §1

Structure (SMILES): COc1ccc(-c2c(C#N)c(N)nc3c2CCCC3C)cc1 (stereo unspecified)
- inhibition of growth at 10 µM (NCI/ADR-RES): 24.1%
- inhibition of growth at 10 µM (PC-3): 16.2%
- inhibition of growth at 10 µM [1]: < 10%
- inhibition of growth at 10 µM (M14): < 10%
- inhibition of growth at 10 µM (SNB-19): 11%
- inhibition of growth at 10 µM (U-251): 20%
- inhibition of growth at 10 µM (UACC-62): 20%
- inhibition of growth at 10 µM (HT-29): < 10%
- inhibition of growth at 10 µM (UO-31): < 10%
- inhibition of growth at 10 µM (MCF7): 10%
- inhibition of growth at 10 µM (MDA-MB-468): 15.2%
- inhibition of growth at 10 µM (Hs-578T): < 10%
- inhibition of growth at 10 µM (MOLT-4): 21.3%
- inhibition of growth at 10 µM (RPMI-8226): 34.1%
- inhibition of growth at 10 µM (A549): 15.7%
- inhibition of growth at 10 µM (IGROV-1): < 10%
- inhibition of growth at 10 µM (RXF 393): 11.1%
- inhibition of growth at 10 µM (OVCAR-4): 17.2%
- inhibition of growth at 10 µM (K562): 28.4%
- inhibition of growth at 10 µM (SK-MEL-2): < 10%
- inhibition of growth at 10 µM (HL-60(TB)): 11.7%
- inhibition of growth at 10 µM (OVCAR-5): < 10%
- inhibition of growth at 10 µM (DU-145): < 10%
- inhibition of growth at 10 µM (SK-OV-3): < 10%
- inhibition of growth at 10 µM (NCI-H23): 11%
- inhibition of growth at 10 µM (HOP-92): 20%
- inhibition of growth at 10 µM (CCRF-CEM): 16.3%
- inhibition of growth at 10 µM (MDA-MB-435): < 10%
- inhibition of growth at 10 µM (SK-MEL-5): 14.5%
- inhibition of growth at 10 µM (HCT-116): 15.7%
- inhibition of growth at 10 µM (SF-268): < 10%
- inhibition of growth at 10 µM (HCT-15): 25.3%
- inhibition of growth at 10 µM (SF-295): < 10%
- inhibition of growth at 10 µM (SR): 36.6%
- inhibition of growth at 10 µM (LOX IMVI): 12.3%
- inhibition of growth at 10 µM (SNB-75): 25.3%
- inhibition of growth at 10 µM (T47D): 41%
- inhibition of growth at 10 µM (NCI-H522): 14.6%
- inhibition of growth at 10 µM (ACHN): < 10%
- inhibition of growth at 10 µM (A498): < 10%
- inhibition of growth at 10 µM (CAKI-1): < 10%
